Experimental data taken from ChEMBL document CHEMBL4190245, “Caffeic Acid Phenethyl Ester from the Twigs of Cinnamomum cassia Inhibits Malignant Cell Transformation by Inducing c-Fos Degradation” (J Nat Prod, 2017).
Calls of active or inactive are those of the source.

Columns and labels:
[1] = species: Mus musculus; test: Inhibition of EGF-induced cell cycle progression in mouse epidermal JB6 P+ cells assessed as accumulation at G1 phase at 0.25 to 1 uM preincubated for 1 hr followed by EGF challenge measured after 24 hrs by propidium iodide staining-based FACS analysis; assay type: functional
Outline: (§1)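 Seeded at 1.5 × 10^5 cells per 60 mm dish, starved 24 h in 0.1% FBS MEM, pretreated 1 h with compound, then EGF (10 ng/mL) for 24 h; cells fixed in cold 70% ethanol overnight, stained with RNase A and propidium iodide for 30 min at room temperature, analysed by flow cytometry; n = 3.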

[2] = species: Mus musculus; test: Induction of proteasome-mediated c-fos degradation in EGF-stimulated mouse JB6 P+ cells assessed as reduction in c-fos activity at 0.25 to 1 uM preincubated for 1 hr followed by EGF stimulation
Outline: (§2)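 The TransAM AP-1 family ELISA was run on cell extracts: wells coated with AP-1 binding oligonucleotide, probed with a c-Fos or p-c-Jun specific primary antibody, then an HRP secondary, and absorbance read at 450 nm; n = 3.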

[3] = species: Mus musculus; test: Inhibition of EGF-induced c-fos mRNA expression in mouse JB6 P+ cells at 0.5 to 1 uM preincubated for 1 hr followed by EGF stimulation and measured after 15 mins by real-time PCR method; assay type: functional, cell-based
Outline: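 Compound given 1 h before EGF (10 ng/mL); total RNA extracted 15 min later, reverse-transcribed and c-fos quantified by SYBR Green real-time PCR (95 °C 10 min, then 40 cycles of 95 °C 15 s and 59 °C 1 min); n = 3.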

[4] = species: Mus musculus; test: Induction of proteasome-mediated c-fos degradation in EGF-stimulated mouse JB6 P+ cells assessed as reduction in c-fos protein level at 1 uM preincubated for 1 hr followed by EGF stimulation for 15 mins in presence of 10 uM proteasome inhibitor MG132 by Western blot method
Outline: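 Cells serum-starved 24 h, pretreated with MG132 (10 μM) plus compound (0.5 and 1 μM), collected 15 min after EGF (10 ng/mL); lysates immunoblotted for c-Fos.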

[5] = species: Mus musculus; test: Induction of proteasome-mediated c-fos degradation in EGF-stimulated mouse JB6 P+ cells assessed as reduction in c-fos protein level at 1 uM preincubated for 1 hr followed by EGF stimulation for 15 mins by Western blot method
Outline: (§3)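 JB6 P+ cells were serum-starved 24 h, pretreated 1 h with compound (0.5 and 1 μM), then stimulated with EGF (10 ng/mL) and harvested after 15 min. Lysates (10−60 μg protein) were run on SDS-PAGE and immunoblotted for phospho or total proteins, with chemiluminescent detection.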

[6] = species: Mus musculus; test: Inhibition of TPA-induced mouse JB6 P+ cells transformation after 14 days by microscopy based soft agar assay; assay type: functional
Outline: (§4)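 Soft agar: 8 × 10^3 cells/mL in 0.3% BME top agar with 10% FBS, compound and EGF or TPA, layered over 0.5% agar in BME with 10% FBS and the same additions; kept 1 to 2 weeks at 37 °C in 5% CO2, colonies counted by microscope; triplicate means ± SD.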

[7] = biological target: Transcription factor Jun (Mus musculus) (UniProt P05627); test: Effect on phosphorylated c-jun in EGF-stimulated mouse JB6 P+ cells at 0.25 to 1 uM preincubated for 1 hr followed by EGF stimulation; outline: as §2
[8] = species: Mus musculus; test: Inhibition of CREB phosphorylation at S133 residue in EGF-stimulated mouse JB6 P+ cells at 0.5 to 1 uM preincubated for 1 hr followed by EGF stimulation and measured after 15 mins by Western blot method; outline: as §3
[9] = Cytotoxicity against mouse JB6 P+ cells up to 10 uM after 24 to 48 hrs by CellTiter96 AQueous one solution assay; assay type: cell-based
Outline: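 JB6 P+ cells seeded, incubated overnight, then switched to 0.1% FBS MEM and compound added; viability read by MTS reagent at 24 and 48 h; triplicate samples, means ± standard deviation.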

[10] = species: Mus musculus; test: Inhibition of EGF-induced cell cycle progression in mouse epidermal JB6 P+ cells assessed as reduction in accumulation at G2/M phase at 0.25 to 1 uM preincubated for 1 hr followed by EGF challenge and measured after 24 hrs by propidium iodide staining-based FACS analysis; assay type: functional; outline: as §1
[11] = species: Mus musculus; test: Inhibition of EGF-induced mouse JB6 P+ cells transformation after 12 days by microscopy based soft agar assay; assay type: functional; outline: as §4
[12] = species: Mus musculus; test: Inhibition of ERK phosphorylation at T202/Y204 residue in EGF-stimulated mouse JB6 P+ cells at 0.5 to 1 uM preincubated for 1 hr followed by EGF stimulation and measured after 15 mins by Western blot method; outline: as §3
[13] = species: Mus musculus; test: Induction of proteasome-mediated c-fos degradation in EGF-stimulated mouse JB6 P+ cells assessed as inhibition of c-fos phosphorylation at S32 residue at 0.5 to 1 uM preincubated for 1 hr followed by EGF stimulation and measured after 15 mins by Western blot method; outline: as §3
[14] = species: Mus musculus; test: Induction of proteasome-mediated c-fos degradation in EGF-stimulated mouse JB6 P+ cells assessed as reduction in total c-fos protein level at 0.5 to 1 uM preincubated for 1 hr followed by EGF stimulation and measured after 15 mins by Western blot method; outline: as §3
[15] = species: Mus musculus; test: Inhibition of RSK phosphorylation at T359/S363 residue in EGF-stimulated mouse JB6 P+ cells at 0.5 to 1 uM preincubated for 1 hr followed by EGF stimulation and measured after 15 mins by Western blot method; outline: as §3
[16] = species: Mus musculus; test: Inhibition of TPA-induced mouse JB6 P+ cells transformation at 0.25 to 2 uM after 14 days by microscopy based soft agar assay; assay type: functional; outline: as §4
[17] = species: Mus musculus; test: Induction of proteasome-mediated c-fos degradation (unknown origin) expressed in EGF-stimulated mouse JB6 P+ cells co-expressing AP1-lucifearse assessed as inhibition of AP-1 activation preincubated for 1 hr followed by EGF stimulation for 4 hrs by luciferase reporter gene assay; assay type: cell-based
Outline: (§5)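 JB6 P+ cells stably carrying an AP-1 luciferase reporter (kept in 5% FBS MEM with 200 μg/mL G418) were starved 24 h in 0.1% FBS MEM, given compound 1 h before EGF (10 ng/mL) or TPA (20 ng/mL), lysed in phosphate/Triton buffer pH 7.8 and read for firefly luciferase; n = 3.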

[18] = species: Mus musculus; test: Inhibition of EGF-induced cell cycle progression in mouse epidermal JB6 P+ cells assessed as reduction in accumulation at G2/M phase at 0.5 to 1 uM preincubated for 1 hr followed by EGF challenge and measured after 24 hrs by propidium iodide staining-based FACS analysis; assay type: functional; outline: as §1
[19] = species: Mus musculus; test: Induction of proteasome-mediated c-fos degradation (unknown origin) expressed in TPA-stimulated mouse JB6 P+ cells co-expressing AP1-lucifearse assessed as inhibition of AP-1 activation preincubated for 1 hr followed by TPA stimulation for 4 hrs by luciferase reporter gene assay; assay type: cell-based; outline: as §5
[20] = species: Mus musculus; test: Inhibition of EGF-induced mouse JB6 P+ cells transformation at 0.25 to 2 uM after 12 days by microscopy based soft agar assay; assay type: functional; outline: as §4
[21] = species: Mus musculus; test: Inhibition of EGF-induced cell cycle progression in mouse epidermal JB6 P+ cells assessed as accumulation at G1 phase at 0.5 to 1 uM preincubated for 1 hr followed by EGF challenge measured after 24 hrs by propidium iodide staining-based FACS analysis; assay type: functional; outline: as §1

Transcription factor Jun (Mus musculus), sequence (P05627 whole entry): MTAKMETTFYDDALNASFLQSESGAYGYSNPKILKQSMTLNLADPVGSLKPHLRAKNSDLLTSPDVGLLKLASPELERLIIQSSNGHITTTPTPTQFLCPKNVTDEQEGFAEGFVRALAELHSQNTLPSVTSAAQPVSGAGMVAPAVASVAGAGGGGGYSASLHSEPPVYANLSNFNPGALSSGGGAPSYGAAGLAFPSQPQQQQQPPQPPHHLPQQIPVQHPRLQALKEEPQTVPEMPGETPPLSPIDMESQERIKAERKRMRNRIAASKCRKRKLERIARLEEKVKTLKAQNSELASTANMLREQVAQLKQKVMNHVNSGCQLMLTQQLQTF

O=C(/C=C/c1ccc(O)c(O)c1)OCCc1ccccc1 [CAFFEIC ACID PHENETHYL ESTER]
inactive: inhibition [3] | Activity [4] | Activity [7] | inhibition [8] | inhibition [12] | inhibition [15]
active: inhibition [1] | Activity [2] | Activity [5] | inhibition [6] Dose-dependent effect | inhibition [10] | inhibition [11] Dose-dependent effect | Activity [13] | Activity [14]
Non-Toxic: Activity [9]

O=C(O)/C=C/c1ccc(O)c(O)c1 [CAFFEIC ACID]
inactive: inhibition [16] | Activity [17] | inhibition [18] | Activity [19] | inhibition [20] | inhibition [21] | Activity [13] | Activity [14]
Non-Toxic: Activity [9]
